According to ChEMBL document CHEMBL3808295, “Discovery of enantioselectivity of urea inhibitors of soluble epoxide hydrolase” (Eur J Med Chem, 2016):

Experiments:
[1] = biological target: T1, Epoxide hydrolase 1 (Homo sapiens) (UniProt P07099); experiment: Inhibition of microsomal epoxide hydrolase in pooled human liver microsomes assessed as enzyme activity using styrene oxide as substrate at 10 uM incubated for 10 mins by UV-HPLC analysis relative to control; set-up: scale not given: the % may be the effect or the level left
T1 sequence (whole entry): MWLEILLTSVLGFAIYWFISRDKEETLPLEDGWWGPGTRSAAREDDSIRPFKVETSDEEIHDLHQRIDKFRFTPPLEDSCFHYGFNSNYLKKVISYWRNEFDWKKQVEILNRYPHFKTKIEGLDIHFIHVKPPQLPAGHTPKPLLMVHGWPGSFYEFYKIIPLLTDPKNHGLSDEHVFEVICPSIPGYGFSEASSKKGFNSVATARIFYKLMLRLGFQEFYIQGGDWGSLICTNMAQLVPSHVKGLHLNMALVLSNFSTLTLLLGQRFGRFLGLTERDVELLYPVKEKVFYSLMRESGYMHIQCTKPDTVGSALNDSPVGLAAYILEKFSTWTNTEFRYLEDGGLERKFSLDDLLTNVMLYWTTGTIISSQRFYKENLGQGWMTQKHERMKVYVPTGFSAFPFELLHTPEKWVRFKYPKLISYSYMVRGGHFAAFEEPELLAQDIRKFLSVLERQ
How it was run: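 Pooled human liver microsomes (0.2 mg/mL) incubated with styrene oxide (25 μM) and 10 μM test compound in 0.1 M Tris-HCl pH 9.0 at 37°C for 10 min; quenched with n-hexane, centrifuged, supernatant analysed by UV-HPLC (C18, 30°C, 40% methanol). Activity from styrene glycol formed, as percentage of control; valpromide positive control.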

[2] = biological target: T2, Bifunctional epoxide hydrolase 2 (Homo sapiens, UniProt P34913); experiment: Inhibition of soluble epoxide hydrolase (unknown origin) using 14,15-EET as substrate incubated for 20 mins by LC-MS/MS analysis
T2 sequence (P34913 whole entry): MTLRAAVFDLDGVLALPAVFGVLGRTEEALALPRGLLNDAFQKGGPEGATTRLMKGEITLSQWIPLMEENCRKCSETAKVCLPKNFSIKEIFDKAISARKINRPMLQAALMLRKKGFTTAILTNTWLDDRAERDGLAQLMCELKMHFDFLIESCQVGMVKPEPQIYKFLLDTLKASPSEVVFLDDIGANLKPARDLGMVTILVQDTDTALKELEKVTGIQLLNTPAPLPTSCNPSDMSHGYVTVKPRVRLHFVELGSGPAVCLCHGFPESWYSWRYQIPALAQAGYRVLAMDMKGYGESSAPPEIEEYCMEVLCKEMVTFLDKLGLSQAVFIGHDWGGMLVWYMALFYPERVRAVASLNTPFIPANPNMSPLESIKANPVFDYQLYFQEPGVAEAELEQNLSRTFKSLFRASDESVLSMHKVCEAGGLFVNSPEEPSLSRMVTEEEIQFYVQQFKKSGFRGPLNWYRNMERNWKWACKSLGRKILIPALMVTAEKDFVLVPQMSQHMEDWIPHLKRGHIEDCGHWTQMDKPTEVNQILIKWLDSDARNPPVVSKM

## O=C(NCCCc1ccccc1)N[C@@H]1CCc2ccccc21
[1]
  Activity: 110%
[2]
  IC50: 22 nM

## CC[C@H](NC(=O)NCCCc1ccccc1)c1ccccc1
[1]
  Activity: 106%
[2]
  IC50: 36 nM

## C[C@@H](NC(=O)NCCCc1ccc(S(N)(=O)=O)cc1)c1ccccc1
[1]
  Activity: 101%
[2]
  IC50: 2030 nM

## C[C@@H](NC(=O)NCCCc1ccccc1)c1cccc2ccccc12
[1]
  Activity: 98.7%
[2]
  IC50: 364 nM

## C[C@@H](NC(=O)NCCCc1ccccc1)c1ccccc1
[1]
  Activity: 102%
[2]
  IC50: 1730 nM

## C[C@H](NC(=O)NCCCc1ccccc1)c1cccc2ccccc12
[1]
  Activity: 102%
[2]
  IC50: 43 nM

## C[C@H](NC(=O)NCCCc1ccccc1)c1ccccc1
[1]
  Activity: 84.6%
[2]
  IC50: 44 nM

## O=C(NCCCc1ccccc1)N1CCC[C@@H]1c1ccccc1
[1]
  Activity: 101%
[2]
  IC50: 1510 nM

## O=C(NCCCc1ccccc1)N[C@H](CO)c1ccccc1
[1]
  Activity: 107%
[2]
  IC50: 20000 nM

## C[C@H](NC(=O)NCCCc1ccccc1)C1CCCCC1
[1]
  Activity: 99.4%
[2]
  IC50: 182 nM

## O=C(NCCCc1ccccc1)N1CCC[C@H]1c1ccccc1
[1]
  Activity: 99.8%
[2]
  IC50: 332 nM

## CCC(C)NC(=O)NCCCc1ccccc1 (racemic)
[1]
  Activity: 102%
[2]
  IC50: 650 nM

## O=C(NCCCc1ccccc1)N[C@H]1CCCc2ccccc21
[1]
  Activity: 106%
[2]
  IC50: 13 nM

## CC[C@H](C)NC(=O)NCCCc1ccccc1
[1]
  Activity: 101%
[2]
  IC50: 63 nM

## O=C(NCCCc1ccccc1)N[C@@H](CO)c1ccccc1
[1]
  Activity: 102%
[2]
  IC50: 2740 nM

## CCCC(CCC)C(N)=O
[1]
  Activity: 50.9%

## CC[C@@H](NC(=O)NCCCc1ccccc1)c1ccccc1
[1]
  Activity: 103%
[2]
  IC50: 4500 nM

## O=C(NCCCc1ccccc1)N[C@H]1CCc2ccccc21
[1]
  Activity: 112%
[2]
  IC50: 65 nM

## O=C(NCCCc1ccccc1)NCc1ccccc1
[1]
  Activity: 105%
[2]
  IC50: 3260 nM

## C[C@H](NC(=O)NCCCc1ccc(S(N)(=O)=O)cc1)c1ccccc1
[1]
  Activity: 99.9%
[2]
  IC50: 22 nM

## C[C@@H](NC(=O)NCCCc1ccccc1)C1CCCCC1
[1]
  Activity: 103%
[2]
  IC50: 302 nM

## O=C(NCCCc1ccccc1)N[C@@H]1CCCc2ccccc21
[1]
  Activity: 106%
[2]
  IC50: 13 nM
